Experimental data: publication PMC6718336 (Proteins, 2019)
Where “and” joins values, the source holds several entries; their conditions need not be identical. Identical values can stand only once.

Key:
Hsp90β = details: competition binding assays; cited from earlier work
Hsp90α (1-236) NTD [1] = target: Hsp90α (1-236) NTD (Homo sapiens, UniProt P07900); test: ITC binding to Hsp90α NTD; details: ITC, 298 K; for N: stoichiometry, one-site model
Method in brief: (§1)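 Human Hsp90α residues 1-236, N-terminal His-tagged, expressed in E. coli Rosetta (DE3), purified by Ni-NTA and size exclusion. ITC in matched 40 mM HEPES-KOH pH 7.4, 100 mM NaCl, 1% DMSO. Protein (503 or 336 μM) titrated into test compound (50.7 or 30.1 μM); nucleotides titrated into protein. One-site fit, mean of two titrations ± SEM.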

Hsp90α (1-236) NTD [2] = test: ITC binding to Hsp90α NTD; set-up: species or system Human; details: preference for Hsp90α over Hsp90β from ITC KD
Method in brief: as §1

Hsp90β NTD = Hsp90β NTD (Homo sapiens, UniProt P08238); test: ITC binding to Hsp90β NTD; details: 298 K; for N: stoichiometry, one-site model
Method in brief: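 Human Hsp90β NTD, N-terminal His-tagged, expressed in E. coli Rosetta (DE3), purified by Ni-NTA then size exclusion. ITC in matched 40 mM HEPES-KOH pH 7.4, 100 mM NaCl, 1% DMSO. 891 or 885 μM protein was injected into 93.3 or 97.8 μM test compound in the cell. For ATP/ADP, protein was in the cell and nucleotide in the syringe. One-site fit; mean of two titrations ± SEM.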

Hsp90α S52A (1-236) = Hsp90α S52A (1-236) (Homo sapiens, UniProt P07900, S52A); test: ITC binding to Hsp90α S52A mutant NTD; details: for C-values / Kd / TΔS / ΔG / ΔH / N: ITC, 298 K; for N: stoichiometry, one-site model; for fold change in affinity, Hsp90α S52A vs wild type Hsp90α: ratio of ITC KD
Method in brief: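 Human Hsp90α NTD (1-236) S52A, N-terminal His-tagged, expressed in E. coli Rosetta (DE3), purified by Ni-NTA then size exclusion. ITC in matched 40 mM HEPES-KOH pH 7.4, 100 mM NaCl, 1% DMSO. 255 or 393 μM protein was injected into 33.0 or 41.8 μM test compound. Wild type was run alike: 503 or 336 μM into 50.7 or 30.1 μM. One-site fit; mean of two titrations ± SEM.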

Sequence of Hsp90β NTD (P08238 1-221 limits assumed): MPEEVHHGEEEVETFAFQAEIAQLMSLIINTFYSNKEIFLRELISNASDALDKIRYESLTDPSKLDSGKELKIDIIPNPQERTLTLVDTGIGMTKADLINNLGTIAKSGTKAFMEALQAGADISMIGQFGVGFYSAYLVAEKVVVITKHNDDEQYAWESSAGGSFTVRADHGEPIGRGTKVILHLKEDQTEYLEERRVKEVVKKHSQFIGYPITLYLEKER

| C-values (Hsp90α (1-236) NTD [1]) | Kd (Hsp90α (1-236) NTD [1]) | TΔS (Hsp90α (1-236) NTD [1]) [kcal/mol] | ΔG (Hsp90α (1-236) NTD [1]) [kcal/mol] | ΔH (Hsp90α (1-236) NTD [1]) [kcal/mol] | N (Hsp90α (1-236) NTD [1]) | α/β selectivity, KD (ITC) (Hsp90α (1-236) NTD [2]) [fold] | C-values (Hsp90β NTD) | Kd (Hsp90β NTD) [µM] | TΔS (Hsp90β NTD) [kcal/mol] | ΔG (Hsp90β NTD) [kcal/mol] | ΔH (Hsp90β NTD) [kcal/mol] | N (Hsp90β NTD) | C-values (Hsp90α S52A (1-236)) | Kd (Hsp90α S52A (1-236)) [µM] | TΔS (Hsp90α S52A (1-236)) [kcal/mol] | ΔG (Hsp90α S52A (1-236)) [kcal/mol] | ΔH (Hsp90α S52A (1-236)) [kcal/mol] | N (Hsp90α S52A (1-236)) | fold change in affinity, Hsp90α S52A vs wild type Hsp90α (Hsp90α S52A (1-236)) [fold] | SMILES | further results |
| --- | --- | --- | --- | --- | --- | --- | --- | --- | --- | --- | --- | --- | --- | --- | --- | --- | --- | --- | --- | --- | --- |
|  |  |  |  |  |  |  |  |  |  |  |  |  |  |  |  |  |  |  |  | CC(C)c1cc(C(=O)N2Cc3ccccc3C2)c(O)c2cnoc12 [KUNB31] | preference for Hsp90β over Hsp90α (Hsp90β): 50 fold |
| 8.40 – 11.1 | 8.6 µM and 8.59 µM | -13.0 ± 0.28 | -6.90 ± 0.00 | -19.9 ± 0.28 | 0.752 ± 0.014 | 1.4 ± 0.2 | 6.74 – 14.1 | 12.4 ± 1.77 | -12.9 ± 0.99 | -6.75 ± 0.07 | -19.7 ± 0.92 | 0.813 ± 0.042 | 16.7 – 18.2 | 9.06 ± 0.93 | -13.0 ± 0.21 | -6.85 ± 0.07 | -19.8 ± 0.14 | 0.756 ± 0.100 | 1.05 ± 0.11 | Nc1ncnc2c1ncn2[C@@H]1O[C@H](COP(=O)(O)OP(=O)(O)O)[C@@H](O)[C@H]1O [ADP] |  |
| 1.13 – 1.44 | 209 ± 21.9 µM | -12.0 ± 1.84 | -5.05 ± 0.07 | -17.1 ± 1.77 | 0.691 ± 0.066 | 1.3 ± 0.2 | 1.00 – 1.19 | 281 ± 39.6 | -12.3 ± 2.55 | -4.90 ± 0.14 | -17.2 ± 2.40 | 0.707 ± 0.112 | 1.26 – 1.29 | 239 ± 0.71 | -12.7 ± 0.85 | -4.95 ± 0.07 | -17.7 ± 0.78 | 0.592 ± 0.026 | 1.14 ± 0.12 | Nc1ncnc2c1ncn2[C@@H]1O[C@H](COP(=O)(O)OP(=O)(O)OP(=O)(O)O)[C@@H](O)[C@H]1O [ATP] |  |
